Source: ChEMBL document CHEMBL4118140, “Synthesis and in vitro evaluation of homoisoflavonoids as potent inhibitors of nitric oxide production in RAW-264.7 cells” (Bioorg Med Chem Lett, 2018)
Activity calls are given as the source filed them. The rule behind the calls is not given here.

Assays:
[1] = Cytotoxicity against mouse RAW264.7 cells assessed as cell viability at 50 uM after 24 hrs by CellTiter96 AQueous one solution cell proliferation assay (reference value: 100 +/- 2.4%); assay type: cell-based; details: read-out: Activity
RAW264.7 [2] = assay: Effect on beta-actin expression in LPS-stimulated mouse RAW264.7 cells at 10 uM after 18 hrs by Western blot method; assay type: cell-based; details: raw264.7, 18 h
[3] = Cytotoxicity against mouse RAW264.7 cells assessed as cell viability at 1 uM after 24 hrs by CellTiter96 AQueous one solution cell proliferation assay (reference value: 100 +/- 2.4%); assay type: cell-based; details: read-out: Activity
RAW264.7 [4] = assay: Antiinflammatory activity in mouse RAW264.7 cells assessed as reduction in LPS-induced NO production after 18 hrs by Griess assay; assay type: functional, cell-based; details: RAW264.7, 18 h
Outline: (§1)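 RAW 264.7 macrophages were stimulated with LPS together with test compound at 0.1, 1, 10, 25, 50 and 100 (six levels), with L-NMMA as the reference inhibitor. NO production was measured and expressed as % of the LPS-only control, with inhibition = 100 − that value. Results are mean ± SEM, n = 3, and IC50 came from the concentration series.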

RAW264.7 [5] = assay: Inhibition of iNOS expression in LPS-stimulated mouse RAW264.7 cells at 10 uM after 18 hrs by Western blot method; assay type: functional, cell-based
[6] = Cytotoxicity against mouse RAW264.7 cells assessed as cell viability at 10 uM after 24 hrs by CellTiter96 AQueous one solution cell proliferation assay (reference value: 100 +/- 2.4%); assay type: cell-based; details: read-out: Activity
[7] = Cytotoxicity against mouse RAW264.7 cells assessed as cell viability at 100 uM after 24 hrs by CellTiter96 AQueous one solution cell proliferation assay (reference value: 100 +/- 2.4%); assay type: cell-based; details: read-out: Activity
RAW264.7 [8] = assay: Antiinflammatory activity in mouse RAW264.7 cells assessed as reduction in LPS-induced NO production at 10 uM after 18 hrs by Griess assay relative to control; assay type: functional; details: RAW264.7, 18 h; outline: as §1
RAW264.7 [9] = assay: Antiinflammatory activity in mouse RAW264.7 cells assessed as reduction in LPS-induced NO production at 1 uM after 18 hrs by Griess assay relative to control; assay type: functional; details: RAW264.7, 18 h; outline: as §1

| Compound | viability at 24 h, 50 µM [1] [%] | Activity (RAW264.7 [2]) | viability at 24 h, 1 µM [3] [%] | IC50 (RAW264.7 [4]) [µM] | iNOS expression inhibition (active/inactive) (RAW264.7 [5]) | viability at 24 h, 10 µM [6] [%] | viability at 24 h, 100 µM [7] [%] | inhibition at 10 µM (RAW264.7 [8]) [%] | inhibition at 1 µM (RAW264.7 [9]) [%] |
| --- | --- | --- | --- | --- | --- | --- | --- | --- | --- |
| COc1cc(OC)c2c(c1)OC/C(=C\c1ccccc1O)C2=O | 13.3 | Non-Toxic | 108 | 1.26 | Active | 114 | 11.7 | 97.2 | 38.5 |
| CNC(=N)NCCC[C@H](N)C(=O)O [TILARGININE] | – | – | – | 16.1 | – | – | – | 14.2 | -12.5 |
| COc1cc(OC)c2c(c1)OCC(Cc1ccccc1O)C2=O (racemic) | 55.2 | – | 98.6 | 14.2 | – | 165 | 41.3 | 20.5 | -2.8 |
| COc1cc2c(c(OC)c1OC)C(=O)/C(=C/c1ccccc1O)CO2 | 11.8 | Non-Toxic | 94.6 | 2.91 | Active | 93.4 | 10.9 | 83 | 16.2 |
| COc1ccc2c(c1)OCC(Cc1ccccc1O)C2=O (centres undefined) | 49.4 | – | 152 | 14.2 | – | 118 | 31.5 | 19.7 | 9.2 |
| COc1cc2c(c(OC)c1OC)C(=O)C(Cc1ccccc1O)CO2 (racemic) | 58.7 | – | 89.6 | 13.4 | – | 87.2 | 44 | 15.9 | -24.6 |
| COc1ccc2c(c1)OC/C(=C\c1ccccc1O)C2=O | 11 | Non-Toxic | 102 | 1.75 | Active | 97.7 | 11.1 | 91.4 | 28.4 |
| COc1cc(O)c2c(c1)OC/C(=C\c1ccccc1O)C2=O | 10.7 | Non-Toxic | 94 | 2.09 | Active | 97 | 11 | 92.5 | 21.1 |
| COc1cc(O)c2c(c1)OCC(Cc1ccccc1O)C2=O (centres undefined) | 34.2 | – | 97.7 | 12.4 | – | 81.1 | 12.5 | 38 | 2.8 |
| COc1cc2c(c(O)c1OC)C(=O)C(Cc1ccccc1O)CO2 (racemic) | 41.1 | – | 97.6 | 12.2 | – | 96.7 | 15.5 | 34.1 | -11.8 |
